The source made the active and inactive calls. The rule behind the calls is not given here.
Assays:
HUVEC = experiment: Stimulation of innate immune response in HUVEC assessed as increase in TNFalpha-stimulated IL-8 production at 10 ug/ml preincubated for 3 hrs followed by TNFalpha stimulation measured after 12 hrs by ELISA; type: functional, cell-based; details: Homo sapiens
Outline: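 HUVECs grown in EGM-2 at 37 °C, 5% CO2. Cells preincubated ±compound for 3 h, then given 11 μL of 10 ng/mL hTNF-α (stock added to 100 μL well). Supernatants collected after a further 12 h for ELISA.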

[1] = Cytotoxicity against Drosophila melanogaster S2 cells assessed as reduction in cell viability at 10 ug/ml by WST8 assay; type: cell-based
Outline: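 S2 cells kept at 25 °C in Schneider's medium with 10% FBS and 1% antibiotics/antimycotics. Viability read by colorimetric WST-8 conversion.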

Drosophila [2] = experiment: Stimulation of innate immune response in Drosophila third-instar larvae assessed as DAP-type peptidoglycans-mediated Dpt-LacZ activation at 10 ug/ml after 12 hrs by beta-galactosidase reporter gene assay; type: functional, organism-based
Outline: (§1)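 Opened third-instar Dpt-lacZ larvae cultured whole in Schneider's medium with 20% FBS and 1% antibiotics/antimycotics, 25 °C, six larvae per condition as replicates. Compound added from DMSO together with 100 ng/mL E. coli peptidoglycan for 12 h. Each larva sonicated in phosphate buffer (60 mM Na2HPO4, 40 mM NaH2PO4, 10 mM KCl, 1 mM MgCl2) and spun 10000g, 4 °C, 10 min. Supernatant β-galactosidase normalized to total protein.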

Drosophila [3] = experiment: Stimulation of innate immune response in Drosophila third-instar larvae assessed as DAP-type peptidoglycans-mediated Dpt-LacZ activation at 10 ug/ml after 12 hrs by beta-galactosidase reporter gene assay relative to control; type: functional; outline: as §1
Drosophila [4] = experiment: Stimulation of innate immune response in Drosophila third-instar larvae assessed as DAP-type peptidoglycans-mediated Dpt-LacZ activation at 1 to 10 ug/ml after 12 hrs by beta-galactosidase reporter gene assay; type: functional, organism-based; outline: as §1

| Compound | Activity (HUVEC) | Activity [1] | Activity (Drosophila [2]) | fold change (FC) (Drosophila [3]) | Activity (Drosophila [4]) |
| --- | --- | --- | --- | --- | --- |
| COc1ccc(-c2cc(=O)c3c(OC)cc(C)c(-c4c(C)cc(OC)c5c(=O)cc(-c6ccc(OC)cc6)oc45)c3o2)cc1 | Active | Non-Toxic | Active | – | – |
| COC(=O)[C@]1([C@@H]2CCC(=O)O2)CC(=O)c2c(O)cc(C)c(-c3c(C)cc(O)c4c3O[C@@](C(=O)OC)([C@@H]3CCC(=O)O3)CC4=O)c2O1 | Active | – | – | >3 | Dose-dependent effect |
| COC(=O)CCCc1cc(=O)c2c(OC)cc(C)c(-c3c(C)cc(OC)c4c(=O)cc(CCCC(=O)OC)oc34)c2o1 | Active | Non-Toxic | Active | – | – |
| COc1cc(C)c(-c2c(C)cc(OC)c3c(=O)cc(CCCCOC(C)=O)oc23)c2oc(CCCCOC(C)=O)cc(=O)c12 | – | Non-Toxic | Active | – | – |
| COc1cc(C)c(-c2c(C)cc(OC)c3c(=O)cc(CCCCO)oc23)c2oc(CCCCO)cc(=O)c12 | – | – | – | – | inactive |
